The values below come from paper PMC5949723 (Journal of Medicinal Chemistry, 2018).

Broadly, the Ki is the equilibrium dissociation constant of an inhibitor or competing ligand from its target. As usually defined, the IC50 is the concentration at which inhibition is half-maximal.

Each structure is given as a SMILES string. Bounds are passed on as bounds.

Test [1] deals with T1, full length TbrPDEB1 (Trypanosoma brucei, UniProt Q8WQX9).
T1 sequence (Q8WQX9 1-930): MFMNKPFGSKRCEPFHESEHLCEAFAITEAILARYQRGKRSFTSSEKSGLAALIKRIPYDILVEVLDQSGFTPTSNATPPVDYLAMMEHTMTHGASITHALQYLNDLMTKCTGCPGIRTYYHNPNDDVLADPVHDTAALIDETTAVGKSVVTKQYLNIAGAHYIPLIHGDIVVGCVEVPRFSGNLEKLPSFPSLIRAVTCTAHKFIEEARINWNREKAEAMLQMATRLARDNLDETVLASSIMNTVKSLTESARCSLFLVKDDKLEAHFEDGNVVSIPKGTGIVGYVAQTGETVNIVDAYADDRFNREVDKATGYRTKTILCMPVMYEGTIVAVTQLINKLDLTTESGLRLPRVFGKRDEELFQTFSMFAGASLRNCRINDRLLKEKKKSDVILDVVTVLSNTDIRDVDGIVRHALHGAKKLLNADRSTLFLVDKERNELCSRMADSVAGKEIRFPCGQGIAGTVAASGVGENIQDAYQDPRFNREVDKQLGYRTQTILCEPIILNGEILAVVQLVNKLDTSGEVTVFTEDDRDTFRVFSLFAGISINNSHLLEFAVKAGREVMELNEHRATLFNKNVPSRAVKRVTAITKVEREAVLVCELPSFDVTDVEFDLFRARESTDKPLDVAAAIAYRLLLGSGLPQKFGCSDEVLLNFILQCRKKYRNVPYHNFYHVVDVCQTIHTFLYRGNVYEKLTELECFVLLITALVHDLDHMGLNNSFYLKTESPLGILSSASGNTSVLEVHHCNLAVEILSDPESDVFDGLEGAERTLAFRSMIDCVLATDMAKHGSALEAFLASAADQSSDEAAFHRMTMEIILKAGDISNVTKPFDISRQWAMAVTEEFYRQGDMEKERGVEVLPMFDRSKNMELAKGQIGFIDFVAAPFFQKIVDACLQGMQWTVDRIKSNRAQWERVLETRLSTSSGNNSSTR
As to the kind of experiment: Phosphodiesterase activity assay. Format: biochemical. The settings on record: for Selectivity, hPDE4B1 (Ki)/TbrPDEB1 (Ki): ratio of Ki values.

Test [2] addresses T1, full length TbrPDEB1. The settings on record: established hPDE4 inhibitors; cited from earlier work.
The subject of test [3] is T. brucei cellular PDE activity. The note with it: cited from earlier work.
The test system of another test is T. brucei. The settings on record: cited from earlier work.
Test [4] deals with T2, full length recombinant hPDE4B1 (Homo sapiens, UniProt Q07343). As to the kind of experiment: Phosphodiesterase activity assay. It is filed as biochemical.
Test [5] deals with intracellular cAMP levels in T. brucei. As to the kind of experiment: Intracellular cAMP measurements in bloodstream form trypanosomes. The settings on record: 5 h. Format: cell-based, T. brucei Lister 427. A digest of the protocol:
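Log-phase bloodstream forms, HMI-9 with 10% heat-inactivated FBS, 37 °C, 5% CO2, set at 2 × 10^6 cells/mL. Dosed 5 h with test compound at 0.1, 0.33, 1, 3.3 or 10 μM (final), 0.3 μM PDE inhibitor positive control, 0.025 μM pentamidine, or no drug. 5 × 10^6 cells pelleted and lysed in 0.1 M HCl on ice 20 min; cAMP assayed in extracts in duplicate. Mean of four determinations ± SEM, Student's t-test, P < 0.05.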

The target of test [6] is T2, full length recombinant hPDE4B1. The settings on record: read-out: hPDE4B1 IC50; cited from earlier work.
A further test concerns hPDE4 subtypes. The settings on record: read-out: hPDE4 subtypes IC50; cited from earlier work.
The subject of test [7] is T. brucei bloodstream forms. In words: Microscopy and DAPI staining. Format: cell-based. The note with it: 10 μM. A digest of the protocol:
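Lister 427 bloodstream forms in HMI-9 with 10% heat-inactivated FBS, 37 °C, 5% CO2, seeded at 2 × 10^5 cells/mL with 10 μM test compound. Sampled at 0, 6, 12 and 24 h, pelleted at 4 °C, washed in PBS pH 7.4 and spread on slides. DAPI-stained; brightfield and fluorescence imaging scored nuclear and kinetoplast division, cytokinesis and morphology.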

T2 sequence (Q07343 whole entry): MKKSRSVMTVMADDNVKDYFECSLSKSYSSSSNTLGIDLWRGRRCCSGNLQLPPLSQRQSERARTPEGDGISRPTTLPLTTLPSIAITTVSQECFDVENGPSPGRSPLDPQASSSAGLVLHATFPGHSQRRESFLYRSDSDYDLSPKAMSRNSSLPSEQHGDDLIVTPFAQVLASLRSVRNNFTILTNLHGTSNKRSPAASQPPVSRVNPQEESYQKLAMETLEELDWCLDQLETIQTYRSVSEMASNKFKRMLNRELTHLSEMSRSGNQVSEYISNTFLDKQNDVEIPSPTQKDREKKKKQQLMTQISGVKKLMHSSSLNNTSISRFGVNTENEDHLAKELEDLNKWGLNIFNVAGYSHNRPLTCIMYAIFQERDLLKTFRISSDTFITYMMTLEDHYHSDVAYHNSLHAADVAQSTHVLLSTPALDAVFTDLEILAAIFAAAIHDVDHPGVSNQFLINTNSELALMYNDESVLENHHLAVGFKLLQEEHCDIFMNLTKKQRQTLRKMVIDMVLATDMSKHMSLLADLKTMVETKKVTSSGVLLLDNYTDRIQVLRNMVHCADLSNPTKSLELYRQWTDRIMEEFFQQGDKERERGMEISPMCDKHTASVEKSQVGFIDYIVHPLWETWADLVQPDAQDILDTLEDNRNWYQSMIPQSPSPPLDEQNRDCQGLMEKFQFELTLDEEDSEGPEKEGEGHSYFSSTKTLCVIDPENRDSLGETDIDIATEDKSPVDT

For the molecule `COc1ccc(C2=NN(C3CCCCCC3)C(=O)C3CC=CCC23)cc1-c1ccc(C(=O)N2CC[C@@H](O)C2)cc1` (mixture of isomers) [compound 21, cis-2-Cycloheptyl-4-(4′-((R)-3-hydroxy-pyrrolidine-1-carbonyl)-6-methoxy-[1,1′-biphenyl]-3-yl)-4a,5,8,8a-tetrahydrophthalazin-1(2H)-one], the “Selectivity, hPDE4B1 (Ki)/TbrPDEB1 (Ki)” value at full length TbrPDEB1 [1] stood at 9.

In the case of `COc1ccc(C2CNC(=O)C2)cc1OC1CCCC1` (stereo not drawn) [rolipram], the “inhibition of the enzyme TbrPDEB1” value on full length TbrPDEB1 [2] is listed as “do not inhibit”. Also, in test [3], the “inhibition of T. brucei cellular PDE activity” value is on record as “do not inhibit”. In the test on T. brucei, the “killing of the parasite” value is recorded as “do not kill the parasite”.

Turning to `COc1ccc(C2=NN(C3CCCCCC3)C(=O)[C@@H]3CC=CC[C@H]23)cc1-c1ccc(C(=O)NCC(=O)NCCO)cc1` (relative stereo) [compound 16, 5′-(cis-3-Cycloheptyl-4-oxo-3,4,4a,5,8,8a-hexahydrophthalazin-1-yl)-N-(2-((2-hydroxyethyl)amino)-2-oxoethyl)-2′-methoxy-[1,1′-biphenyl]-4-carboxamide], the “selectivity for TbrPDEB1 over hPDE4B1” value on full length TbrPDEB1 [1] is given as ~8 fold.

For `COc1ccc(C2=NN(C3CCCCCC3)C(=O)C3CC=CCC23)cc1-c1ccc(C(=O)N2CCC[C@@H]2C(N)=O)cc1` (mixture of isomers) [compound 23, (R)-1-(5′-(cis-3-Cycloheptyl-4-oxo-3,4,4a,5,8,8a-hexahydrophthalazin-1-yl)-2′-methoxy-[1,1′-biphenyl]-4-carbonyl)pyrrolidine-2-carboxamide], the “selectivity for TbrPDEB1 over hPDE4B1” value at full length TbrPDEB1 [1] is given as “more than 10 fold”.

As for `COc1ccc(C2=NN(C(C)C)C(=O)C3CC=CCC23)cc1-c1ccc(C(=O)N2CCC[C@@H]2C(N)=O)cc1` (mixture of isomers) [compound 24, (R)-1-(5′-(cis-3-Isopropyl-4-oxo-3,4,4a,5,8,8a-hexahydrophthalazin-1-yl)-2′-methoxy-[1,1′-biphenyl]-4-carbonyl)pyrrolidine-2-carboxamide], at full length TbrPDEB1 [1], the “selectivity for TbrPDEB1 over hPDE4B1” value is listed as “more than 10 fold” and the “Selectivity, hPDE4B1 (Ki)/TbrPDEB1 (Ki)” value turned out to be 18. The Ki in [4] was 10000 nM.

For `COc1ccc(C2=NN(C3CCCCCC3)C(=O)[C@@H]3CC=CC[C@H]23)cc1OCCCCOc1ccc(-c2nnn[nH]2)cc1` [compound 1], the “effect on intracellular cAMP level” value in test [5] (positive control 0.3 μM, compared with 10 μM of 8) is reported as “equally effective”. The IC50 in test [6] is 0.6 nM; in the test with hPDE4 subtypes, < 1 nM.

As to `COc1ccc(C2=NN(C3CCCCCC3)C(=O)[C@H]3CC=CC[C@@H]23)cc1-c1ccc(C(=O)NCC(N)=O)cc1` [8a, N-(2-Amino-2-oxoethyl)-5′-((4aS,8aR)-3-cycloheptyl-4-oxo-3,4,4a,5,8,8a-hexahydrophthalazin-1-yl)-2′-methoxy-[1,1′-biphenyl]-4-carboxamide], the “fold less potent against TbrPDEB1 than optical isomer 8b” value on full length TbrPDEB1 [1] (8a versus 8b) is recorded as 100 fold.

On to `CCOC(=O)c1cnc2c(cnn2CC)c1NN=C(C)C` [etazolate], for which the “inhibition of the enzyme TbrPDEB1” value on full length TbrPDEB1 [2] is “do not inhibit”. Further, in test [3], the “inhibition of T. brucei cellular PDE activity” value was “do not inhibit”. Moreover, the “killing of the parasite” value in the test with T. brucei is listed as “do not kill the parasite”.

In the case of `COc1ccc(C2=NN(C3CCCCCC3)C(=O)[C@@H]3CC=CC[C@H]23)cc1-c1ccc(C(=O)NCC(N)=O)cc1` (relative stereo) [compound 8, N-(2-Amino-2-oxoethyl)-5′-(cis-3-cycloheptyl-4-oxo-3,4,4a,5,8,8a-hexahydrophthalazin-1-yl)-2′-methoxy-[1,1′-biphenyl]-4-carboxamide], the inhibition constant Ki is 100 nM on full length TbrPDEB1 [1] and 1000 nM in test [4]. For the same molecule, the “effect on intracellular cAMP level” value is “small but significant effect” in test [5] (100 nM, P < 0.05) and “strong increase of cAMP level” in test [5] (10 μM, P < 0.001). Further, the “cellular phenotype by fluorescence microscopy” value in test [7] (6 h) is “defect in cytokinesis”; in test [7] (12 h), “rounded cells with multiple flagella, some of them detached, and at least 4 nuclei”; in [7] (24 h), “only a few live cells could be detected, all of which were severely misshapen”.

Turning to `COc1ccc(C2=NN(C(C)C)C(=O)C3CC=CCC23)cc1-c1ccc(C(=O)N2CC[C@@H](O)C2)cc1` (mixture of isomers) [compound 22, cis-4-(4′-((R)-3-Hydroxypyrrolidine-1-carbonyl)-6-methoxy-[1,1′-biphenyl]-3-yl)-2-isopropyl-4a,5,8,8a-tetrahydrophthalazin-1(2H)-one], at full length TbrPDEB1 [1], the inhibitory constant (Ki) was 200 nM and the “Selectivity, hPDE4B1 (Ki)/TbrPDEB1 (Ki)” value is 15. The inhibition constant Ki in [4] is 3160 nM.

On to `N=C(N)c1ccc(OCCCCCOc2ccc(C(=N)N)cc2)cc1` [pentamidine, reference compound], for which, in [5] (negative control, 0.025 μM, versus untreated parasites), the “effect on intracellular cAMP level” value is listed as “not statistically different from untreated parasites”.
